Measurements taken from article PMC11040699 (JACS Au, 2024).
Entries after “also recorded” stand apart in the source; their conditions may differ. Each block holds one molecule with its values, some of them ahead of it. Residues, ends and D or L forms follow the SMILES beside them. No end group written: not given here. *: point of attachment. Acetyl(9-fluorenyl) = O=C(CC1c2ccccc2-c2ccccc21)*

Key:
[1] = tested on: endogenous hKlotho in HK-2 cell lysate; experiment: Pull-down assay from HK-2 cell lysate; format: binding, human; conditions: for selectivity of pull-down by silver stain, HK-2 cell lysate: silver stain of eluents
How it was run: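 HK-2 cells (Keratinocyte SFM with bovine pituitary extract and EGF; 37 °C, 5% CO2) were scraped and lysed in RIPA with protease inhibitors; 20% kept as input. 200 μg lysate: unlabelled competitor preincubated 15 min, then biotinylated probe 30 min RT. Streptavidin magnetic beads 20 min, PBS washes, 8 M urea elution 30 min. SDS-PAGE, then silver stain or KM2076 western (1:1000, 4 °C overnight; HRP anti-rat; chemiluminescence). Bands quantified by densitometry.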

[2] = target: T1, recombinant mouse α-Klotho (mKlotho) (Mus musculus, UniProt O35082); experiment: Competition binding assay with BLI against immobilized Pep-10-Biotin, mKlotho
T1 sequence (O35082 35-960): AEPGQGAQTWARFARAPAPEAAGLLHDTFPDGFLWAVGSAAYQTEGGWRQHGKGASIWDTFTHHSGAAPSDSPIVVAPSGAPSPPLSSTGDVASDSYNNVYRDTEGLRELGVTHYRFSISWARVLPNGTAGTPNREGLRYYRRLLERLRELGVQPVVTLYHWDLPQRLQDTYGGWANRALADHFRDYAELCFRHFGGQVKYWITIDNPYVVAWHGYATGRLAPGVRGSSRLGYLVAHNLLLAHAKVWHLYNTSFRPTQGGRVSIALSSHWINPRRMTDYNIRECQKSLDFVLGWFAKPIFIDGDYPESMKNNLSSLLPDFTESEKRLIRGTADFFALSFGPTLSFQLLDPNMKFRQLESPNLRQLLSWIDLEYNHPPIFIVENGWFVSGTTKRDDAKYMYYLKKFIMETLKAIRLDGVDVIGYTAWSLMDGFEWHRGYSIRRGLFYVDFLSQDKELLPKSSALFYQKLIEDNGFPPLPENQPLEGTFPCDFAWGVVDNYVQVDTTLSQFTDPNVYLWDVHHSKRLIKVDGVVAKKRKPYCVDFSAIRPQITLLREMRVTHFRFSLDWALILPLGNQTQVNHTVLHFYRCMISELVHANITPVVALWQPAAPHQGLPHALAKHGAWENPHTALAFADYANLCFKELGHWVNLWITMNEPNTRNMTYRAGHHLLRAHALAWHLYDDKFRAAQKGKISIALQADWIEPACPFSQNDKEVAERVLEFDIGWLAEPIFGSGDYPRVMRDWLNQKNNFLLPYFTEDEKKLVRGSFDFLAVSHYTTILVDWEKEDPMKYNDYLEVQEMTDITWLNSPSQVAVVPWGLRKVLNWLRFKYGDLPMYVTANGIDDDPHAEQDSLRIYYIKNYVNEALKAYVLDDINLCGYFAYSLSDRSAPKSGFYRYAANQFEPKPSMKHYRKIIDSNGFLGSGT

[3] = target: recombinant human α-Klotho (human) (UniProt Q9UEF7); experiment: BLI
Sequence of recombinant human α-Klotho (human) (Q9UEF7 34-1012): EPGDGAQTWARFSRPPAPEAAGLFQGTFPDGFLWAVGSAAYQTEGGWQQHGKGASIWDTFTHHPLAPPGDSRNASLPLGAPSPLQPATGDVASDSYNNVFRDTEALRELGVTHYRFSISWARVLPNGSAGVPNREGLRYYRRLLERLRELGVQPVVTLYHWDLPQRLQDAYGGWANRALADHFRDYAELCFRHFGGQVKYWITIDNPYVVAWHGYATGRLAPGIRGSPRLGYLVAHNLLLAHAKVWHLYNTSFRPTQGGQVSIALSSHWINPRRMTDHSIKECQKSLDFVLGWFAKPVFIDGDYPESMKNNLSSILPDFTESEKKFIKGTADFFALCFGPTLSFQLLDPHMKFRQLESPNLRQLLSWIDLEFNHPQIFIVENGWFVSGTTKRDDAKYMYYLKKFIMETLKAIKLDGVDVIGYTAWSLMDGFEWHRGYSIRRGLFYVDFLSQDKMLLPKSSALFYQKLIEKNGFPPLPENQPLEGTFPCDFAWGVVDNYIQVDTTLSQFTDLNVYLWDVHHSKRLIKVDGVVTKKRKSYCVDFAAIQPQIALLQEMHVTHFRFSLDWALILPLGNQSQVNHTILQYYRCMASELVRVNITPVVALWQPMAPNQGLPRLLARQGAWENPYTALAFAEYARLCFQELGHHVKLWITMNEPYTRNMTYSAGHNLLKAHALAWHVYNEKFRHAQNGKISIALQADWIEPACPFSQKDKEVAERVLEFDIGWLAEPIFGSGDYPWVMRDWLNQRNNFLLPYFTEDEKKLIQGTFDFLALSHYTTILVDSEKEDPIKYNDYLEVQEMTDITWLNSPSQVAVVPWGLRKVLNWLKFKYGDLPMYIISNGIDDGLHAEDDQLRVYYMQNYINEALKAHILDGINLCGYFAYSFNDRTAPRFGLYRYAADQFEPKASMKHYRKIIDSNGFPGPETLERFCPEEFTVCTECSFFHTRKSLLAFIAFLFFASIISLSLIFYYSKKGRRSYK

[4] = target: recombinant mouse α-Klotho (mouse) (UniProt O35082); experiment: BLI
Target sequence in this assay (O35082 35-1014): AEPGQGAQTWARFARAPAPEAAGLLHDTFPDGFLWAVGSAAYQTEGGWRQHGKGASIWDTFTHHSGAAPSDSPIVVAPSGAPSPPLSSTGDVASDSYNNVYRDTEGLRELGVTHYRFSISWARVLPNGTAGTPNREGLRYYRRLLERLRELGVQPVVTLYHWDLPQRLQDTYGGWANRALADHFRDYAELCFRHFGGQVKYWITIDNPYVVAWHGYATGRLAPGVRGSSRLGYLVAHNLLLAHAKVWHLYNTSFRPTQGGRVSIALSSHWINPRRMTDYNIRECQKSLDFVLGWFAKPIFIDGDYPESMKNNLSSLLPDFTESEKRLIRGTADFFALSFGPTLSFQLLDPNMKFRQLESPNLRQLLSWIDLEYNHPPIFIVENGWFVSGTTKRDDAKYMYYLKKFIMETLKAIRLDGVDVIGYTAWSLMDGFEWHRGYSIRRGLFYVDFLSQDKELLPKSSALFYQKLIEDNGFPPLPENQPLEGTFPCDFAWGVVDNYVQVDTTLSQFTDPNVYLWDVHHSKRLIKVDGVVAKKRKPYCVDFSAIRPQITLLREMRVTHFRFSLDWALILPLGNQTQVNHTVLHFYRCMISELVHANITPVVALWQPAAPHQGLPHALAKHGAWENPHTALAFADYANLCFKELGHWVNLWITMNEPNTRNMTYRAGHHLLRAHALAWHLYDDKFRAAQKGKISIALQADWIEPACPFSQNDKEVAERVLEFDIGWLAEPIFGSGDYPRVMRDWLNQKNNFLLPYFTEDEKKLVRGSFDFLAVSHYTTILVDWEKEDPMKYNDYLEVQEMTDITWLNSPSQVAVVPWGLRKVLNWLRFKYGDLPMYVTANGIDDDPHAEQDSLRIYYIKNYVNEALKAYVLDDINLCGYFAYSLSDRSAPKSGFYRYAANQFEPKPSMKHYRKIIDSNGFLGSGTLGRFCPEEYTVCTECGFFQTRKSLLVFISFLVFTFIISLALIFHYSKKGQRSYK

[5] = target: recombinant mouse α-Klotho (mouse) (UniProt O35082); experiment: affinity selection-mass spectrometry

Kd [3]: 151 nM
B1: fibroblast growth factor 23 (ligand)
chain: YPNASPLLGSSWGGLIHLYTATARNSYHLQIHKNGHVDGAPHQTIYSALMIRSEDAGFVVITGVMSRRYLCMDFRGNIFGSHYFDPENCRFQHQTLENGYDVYHSPQYHFLVSLGRAKRAFLPGMNPPPYSQFLSRRNEIPLIHFNTPIPRRHTRSAEDDSERDPLNVLKPRARMTPAPASCSQELPSAEDNSPMASDPLGVVRGGRVNTHAGGTGPEGCRPFAKFI

Kd [4]: 19 nM
Molecule: fluorenyl-ASDPLGVVRGRA [K12]

Kd [4]: 139 nM
recovery yield [5]: 0.5%
Molecule: fluorenyl-ASDPLGVVRPRA [K4]

Kd [4]: 5900 nM
Molecule: PMASDPLGVVRPRARM [Pep-10]

Kd [4]: 9 nM
Molecule: fluorenyl-ASDPLGVVRGRAR (not fully specified (C-terminus)) [K17]

The next lines start with the molecule.

Molecule: Biotin-PEG4-PMASDPLGVVRPRAM [Pep-10-Biotin]
selectivity of pull-down by silver stain, HK-2 cell lysate ([1]; 50 nM of biotinylated peptides): not enriched
selectivity of pull-down by silver stain, HK-2 cell lysate ([1]; legend of Figure 4D, 200 nM printed, n = 2): not able to enrich Klotho
Klotho enrichment in pulled-down fraction, HK-2 cell lysate ([1]; western blot, probe at 2 μM, n = 2): minor enrichment; also recorded: moderately enriched

Molecule: CSCC[C@H](NC(=O)[C@H](CCCNC(=N)N)NC(=O)[C@H](C)NC(=O)[C@H](CCCNC(=N)N)NC(=O)[C@@H]1CCCN1C(=O)[C@H](CCCNC(=N)N)NC(=O)[C@@H](NC(=O)[C@@H](NC(=O)CNC(=O)[C@H](CC(C)C)NC(=O)[C@@H]1CCCN1C(=O)[C@H](CC(=O)O)NC(=O)[C@H](CO)NC(=O)[C@H](C)NC(=O)[C@H](CCSC)NC(=O)[C@@H]1CCCN1C(=O)CC1c2ccccc2-c2ccccc21)C(C)C)C(C)C)C(N)=O [K1] ({Acetyl(9-fluorenyl)}-PMASDPLGVVRPRARM-NH2)
fold change of competition KD relative to Pep-10 [2]: 89 fold

Molecule: fluorenyl-PMASDPLGVVRARARM [K1 P12A]
Kd [4]: 15 nM

Molecule: fluorenyl-PMASDPLGVVRPRARM [K1]
Kd [4]: 66 nM
